The record followed here is ChEMBL document CHEMBL4373710, “DNA Structural Alteration Leading to Antibacterial Properties of 6-Nitroquinoxaline Derivatives” (J Med Chem, 2019).

Converted amounts (≈) assume the structure as drawn. The source made the active and inactive calls.

Data set [1] concerns Staphylococcus aureus. In words: Antibacterial activity against Staphylococcus aureus MTCC737 measured after 6 hrs by broth microdilution assay. The class given is functional. Conditions: MTCC737, 6 h. In short, it runs like this: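 Broth microdilution per CLSI; 5×10^5 cfu/mL bacteria in LB broth; compounds from DMSO stocks, final DMSO under 0.6%, with DMSO control. Plates incubated at the strain's recommended growth temperature and time; growth read as OD600.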
(Dilution methods test growth across graded concentrations, often in twofold steps.)

Data set [2] concerns HEK293. The experiment in a line: Cytotoxicity against HEK293 cells measured after 24 hrs by MTT assay. Conditions: Homo sapiens, HEK293, 24 h. Format: cell-based. The method in brief:
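HEK 293 cells, 4000/well, seeded overnight in DMEM + 10% FBS at 37°C in CO2; compound dose series for 24 h (final DMSO <0.5%, DMSO-only control). MTT at 1 mg/mL final for 3 h, formazan dissolved in DMSO, absorbance 595 nm; IC50 from triplicate OD data.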
(Formazan colour is commonly taken as a measure of viable cells.)

Data set [3] in a line: Binding affinity to pCDNA 3.1 (unknown origin) assessed as DNA unwinding effect at 2:1 to 4:1 compound to DNA ratio measured after 16 hrs by EtBr staining agarose gel shift assay. The method in brief: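 pcDNA3.1 plasmid was grown in E. coli DH5α and used at 40 µM in 50 mM NaP, pH 7, with 10 mM NaCl. Mixed with compound at set [compound]:[DNA bp] ratios and held 16 h at 37 °C. Run on 1% agarose at 50 V for about 3 h, then stained with EtBr (1 µg/mL) for 5 min.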

Data set [4] has as its system DNA. In words: Binding affinity to Staphylococcus aureus DNA assessed as induction of structural changes by EtBr staining based agarose gel shift assay. Format: nucleic-acid assay. In short, it runs like this: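 S. aureus genomic DNA incubated with compound at stated [compound]:[DNA bp] ratios, 16 h at 37 °C, in NaP buffer pH 7 with 10 mM NaCl. Run on agarose gel, stained with EtBr (1 µg/mL) and classed as supercoiled, structurally altered or condensed.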
(In EMSA bound probe runs differently from free probe, usually more slowly.)

The subject of data set [5] is Poly(dG-dC)oligonucleotide. The experiment in a line: Binding affinity to poly(dG-dC) DNA (unknown origin) assessed as change in B-DNA structure by circular dichroism method. The class given is nucleic-acid assay. The method in brief:
(§1)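 Poly(dA-dT)·poly(dA-dT) or poly(dG-dC)·poly(dG-dC) held at 10 µM. Titrated with compound from 20 to 60 µM and followed by circular dichroism for change in the B-DNA band and appearance of induced CD.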

Data set [6] deals with Poly(dA-dT)oligonucleotide. The experiment in a line: Binding affinity to poly(dA-dT) DNA (unknown origin) assessed as appearance of induced CD up to 6:1 compound to DNA ratio by circular dichroism method. The class given is nucleic-acid assay. The method in brief:
as §1

Data set [7] deals with DNA. In words: Binding affinity to Staphylococcus aureus DNA assessed as change in B-DNA structure by circular dichroism method. The class given is nucleic-acid assay. The method in brief:
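Genomic DNA isolated from overnight cultures of each strain. Titrated with compound from 15 to 60 µM in a 10 mm quartz cuvette. CD spectra recorded from 230 to 500 nm at 100 nm/min; ellipticity followed at 320 nm.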

In data set [8] the test system is DNA. In words: Binding affinity to DNA isolated from HEK293 cells assessed as change in ellipticity at 262 nm at 15 to 180 uM by circular dichroism method. The class given is ADME, cell-free. Conditions: human.
Data set [9] deals with DNA. In words: Inhibition of ethidium bromide binding to Staphylococcus aureus DNA assessed as Stern-Volmer quenching constant by fluorescence assay. Format: nucleic-acid assay. In short, it runs like this: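 Fluorescence intercalator displacement: S. aureus genomic DNA 10 µM plus EtBr 5 µM in 10 mM NaP pH 7, 10 mM NaCl, 1% DMSO, at 25 and 37 °C; titrated with 2.5–100 µM compound. Excitation 480 nm, emission 520–700 nm, inner-filter corrected, triplicates; Stern–Volmer analysis, F0/F = 1 + Ksv[Q].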

In data set [10] the test system is DNA. In words: Inhibition of ethidium bromide binding to Staphylococcus aureus DNA at pH 6 to 8 by fluorescence assay. Format: nucleic-acid assay. In short, it runs like this:
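S. aureus genomic DNA (10 µM) with EtBr (5 µM) in 10 mM NaP pH 7, 10 mM NaCl and 1% DMSO, at 25 and 37 °C. Titrated with compound from 2.5 to 100 µM. Excitation 480 nm, emission scanned 520–700 nm, corrected for inner filter. Stern–Volmer analysis, triplicates. Variants: pH 6–8, or NaCl raised to 50 and 200 mM.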

Data set [11] deals with DNA. The experiment in a line: Binding affinity to Staphylococcus aureus DNA assessed as transition of local to global DNA at 1:1 to 3:1 compound to DNA ratio by atomic force microscopic analysis. The class given is nucleic-acid assay. In short, it runs like this: (§2)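 Isolated S. aureus genomic DNA (2.8 Mbp) treated with compound at increasing [compound]:[DNA bp] ratios, up to 3:1. Imaged by atomic force microscopy against untreated DNA.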

In data set [12] the test system is DNA. In words: Binding affinity to Staphylococcus aureus DNA assessed as formation of DNA superstructure at 1:1 to 3:1 compound to DNA ratio by atomic force microscopic analysis. The class given is nucleic-acid assay. In short, it runs like this:
as §2

Data set [13] concerns DNA. In words: Induction of DNA condensation in Staphylococcus aureus assessed as nucleoid shrinkage at 10 uM after 1 hr by DAPI staining-based confocal laser scanning fluorescence microscopic analysis. The class given is nucleic-acid assay. The method in brief: (§3)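 S. aureus grown 6 h at 37 °C, washed into PBS and exposed to 10 µM compound or 0.5% DMSO for 1 h at 37 °C with shaking. Fixed in paraformaldehyde for 30 min at 4 °C, then DAPI-stained for 5 min. Nucleoid and cell areas measured from phase contrast/DAPI images; N/C ratio from 35 cells over three independent experiments, mean ± SD.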

Data set [14] deals with DNA. The experiment in a line: Induction of DNA condensation in Staphylococcus aureus assessed as decrease in nucleoid area at 10 uM after 1 hr by DAPI staining-based confocal laser scanning fluorescence microscopic analysis relative to control. The class given is nucleic-acid assay. Details: scale not given: the % may be the effect or the level left. In short, it runs like this:
as §3

The test system of data set [15] is Staphylococcus aureus. The experiment in a line: Inhibition of DNA synthesis in Staphylococcus aureus at 3.5 uM measured after 1 hr by BrdU incorporation assay. Format: functional, organism-based. In short, it runs like this:
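Log-phase S. aureus (10^5–10^6 CFU/mL) exposed to 3.5 µM for 1 h at 37°C, then BrdU pulse for 30 min; fixed in paraformaldehyde, permeabilised (Triton X-100/lysostaphin), DNA denatured in 2N HCl, stained with FITC anti-BrdU antibody, confocal imaging.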

Data set [16] concerns Staphylococcus aureus. The experiment in a line: Induction of DNA fragmentation in Staphylococcus aureus at 3.5 uM by EtBr staining based confocal laser scanning fluorescence microscopic analysis. Format: functional, organism-based.
Data set [17] deals with Staphylococcus aureus. In words: Induction of DNA breaks in Staphylococcus aureus at 3.5 uM by TUNEL staining based confocal laser scanning fluorescence microscopic analysis. Format: functional, organism-based. The method in brief: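 S. aureus treated with 3.5 µM or 0.5% DMSO; pelleted, fixed in 16% paraformaldehyde 30 min at 4°C, permeabilised with 0.2% Triton X-100 plus lysostaphin 0.05 mg/mL; TdT tailing with fluorescent nucleotides 60 min at 37°C, stopped with 2X SSC; confocal imaging with fluorescein filter.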

Data set [18] relates to Staphylococcus aureus. The experiment in a line: Induction of morphological changes in Staphylococcus aureus assessed as cell aggregation at 3.5 to 5 uM by atomic force microscopic analysis. Format: functional, organism-based.
Data set [19] relates to Staphylococcus aureus. The experiment in a line: Disruption of cell membrane in Staphylococcus aureus assessed as accumulation of propidium iodide negative cells at 3.5 uM by flow cytometric analysis (reference value: 98.2%). The class given is functional.
Data set [20] deals with Staphylococcus aureus. In words: Disruption of cell membrane in Staphylococcus aureus assessed as accumulation of propidium iodide positive cells at 5 uM by flow cytometric analysis (reference value: 1.7%). The class given is functional.

The molecule `CN(C)CCCNc1nc2cc([N+](=O)[O-])ccc2nc1NCc1ccc(C(F)(F)F)cc1` had an MIC in data set [1] of 1.79 µg/mL (≈ 3.99 µM). In [2], this molecule yielded an IC50 of 5.66 µg/mL (≈ 12.6 µM). The result in [3], in [11], in [12], in [13], in data set [16] and in data set [17] was Active. Further, in [18], the result was Active. For the same molecule, the Activity entry in [4] was “Dose-dependent effect”; in data set [5] it was “Dose-dependent effect”; in [7], “Dose-dependent effect”; in data set [8] it was “Active”; in data set [14], 30%; in data set [19], 91.6%. For the same molecule, the Activity in data set [20] came to 20.4%. Moreover, the outcome in data set [6] was inactive. In data set [9], the KSV was 1 ×10⁴ /M. Also, the inhibition entry in [10] and in data set [15] was “Active” each time.

The MIC is the smallest concentration in the dilution series that meets the test's criterion for growth inhibition. The IC50 is the concentration at which inhibition is half-maximal.
